Results collected from several papers.
Target: Insulin-like growth factor 1 receptor (IGF1R, Homo sapiens, UniProt P08069)

| Structure (SMILES) | test | setting | endpoint | result |
| --- | --- | --- | --- | --- |
| O=c1[nH]c2ccccc2n1C1CCN(Cc2ccc(-c3[nH]c4cc5ncnc5cc4nc3-c3ccccc3)cc2)CC1 | cell-free assay | 0.5 µM | remaining signal | 91.2% |
| Cn1cncc1[C@](O)(COc1ccc(C#N)cc1-c1ccc(OC(F)(F)F)cc1)c1ccc(C#N)cc1 | cell-free assay, competition with immobilised ligand | 1 µM | remaining binding | 92% |
| CC(C)(C)c1cc(C=C(C#N)C#N)cc(Br)c1O | enzyme activity, inhibitor | 0.5 µM | remaining activity | 96.6% |
| C#Cc1n[nH]c2c(-c3cn([C@@H](C)c4ccccn4)c(=O)[nH]c3=O)cc(F)cc12 | enzyme activity, inhibitor | 0.1 µM | inhibition | 8.7% |
| COc1ncccc1-c1cnn2ccc(N3CCN(C(=O)OC(C)C)CC3)nc12 | binding, competition with immobilised ligand | 1 µM | remaining binding | 100% |
| Cn1cc(-c2cccc(N3CCc4c(sc5c4CC(C)(C)C5)C3=O)c2CO)cc(Nc2ccncn2)c1=O | enzyme activity, inhibitor | 1 µM | inhibition | 3% |
| Nc1ncc(-c2nc(N3CCOCC3)nc(N3CCOCC3)n2)c(C(F)F)n1 | cell-free assay, competition with immobilised ligand | 10 µM | remaining binding | 78% |
| Cc1nn(C)cc1-c1nc2c(N3CCN(Cc4ccc(Cl)cc4)CC3)c(Cl)cnc2[nH]1 | binding, competition with immobilised ligand | 1 µM | remaining binding | 100% |
| C#Cc1n[nH]c2c(-c3cn([C@@H](C)c4ccccc4)c(=O)[nH]c3=O)cc(F)cc12 | enzyme activity, inhibitor | 0.1 µM | inhibition | 7.8% |
| Cn1cc(-c2cc(F)cc(N3CCn4c(cc5c4CCCC5)C3=O)c2CO)cc(Nc2ccc(N3CCN(C4COC4)CC3)cn2)c1=O | enzyme activity, inhibitor | 0.1 µM | inhibition | 4% |
